Assay results from different studies.
Protocols differ between the studies behind these lines.

| SMILES | cell line | test | conditions | quantity | result |
| --- | --- | --- | --- | --- | --- |
| C=CC(=O)N1CCN(c2nc(=O)n(-c3c(C)ccnc3C(C)C)c3nc(-c4c(O)cccc4F)c(F)cc23)[C@@H](C)C1 | NCI-H1437 | cell growth or viability, resazurin | 72 h | GI50 | > 10 µM |
| C/C(=N\O)c1ccc(-c2ccc(C(F)(F)F)cc2)c(Cl)c1O | NCI-H1299 | cell growth or viability, MTT | 30 µM, 48 h | viability | 89% |
| Oc1ccc(Br)cc1-c1nc2ccccc2[nH]1 | human Rhabdomyosarcoma cell | cell growth or viability, MTT | 48 h | IC50 | 7.25 µM |
| Cc1cc(Nc2ccc(C(=O)N/N=C/C3CCCCC3)cc2)c2cccc(O)c2n1 | SMMC-7721 | cell growth or viability, MTT | 20 µM | inhibition | 26.3% |
| Clc1ccc(-c2nc3ccccc3[nH]2)c(Cl)c1 | human Rhabdomyosarcoma cell | cell growth or viability, MTT | 48 h | IC50 | 35 µM |
| CC(C)C[C@H](NC(=O)[C@H](Cc1ccccc1)NC(=O)c1cnccn1)B(O)O | COR-L279 | cell growth or viability, ATP luminescence | – | IC50 | 0.0076 µM |
| CC(=O)c1cccc(N=Nc2c(C(=O)O)cc(O)c(O)c2O)c1 | RAW264.7 | TNF-α release, inhibitor, ELISA | 10 µM, LPS-stimulated | inhibition | 48% |
| O=C(/C=C(O)/C=C/c1ccc[nH]1)/C=C/c1c[nH]c2ccccc12 | CHO-K1 | cell growth or viability, MTT | 72 h | IC50 | 11 µM |
| Cc1cc(Nc2ccc(C(=O)N/N=C/c3ccc(N(C)C)cc3)cc2)c2cccc(O)c2n1 | SMMC-7721 | cell growth or viability, MTT | 20 µM | inhibition | 33.6% |
| COC(=O)c1ccc2c(c1)NC(=O)/C2=C(\Nc1ccc(N(C)C(=O)CN2CCN(C)CC2)cc1)c1ccccc1 | L929 | cell growth or viability, MTT | 10 µM, 24 h | inhibition | < 50% |
| O=C(/C=C(O)/C=C/c1cccnc1)/C=C/c1c[nH]c2ccccc12 | CHO-K1 | cell growth or viability, MTT | 72 h | IC50 | 9.2 µM |
| COc1ccc(-c2nc3ccc(C)cc3[nH]2)cc1OC | human Rhabdomyosarcoma cell | cell growth or viability, MTT | 48 h | IC50 | > 100 µM |
| O=C1CCC(N2Cc3cc(CNC(=O)C(F)(F)c4ccc(Cl)cc4)ccc3C2=O)C(=O)N1 (stereo not shown) | MHHCALL4 | cell growth or viability, ATP luminescence | – | EC50 | 4.13 nM |
| COc1ccc(-c2ccc(-c3ccc(C(=N)N)nc3)s2)cc1 | M14 | cell growth or viability, SRB | – | GI50 | 1.8 µM |
| C=C(F)C(=O)N1CCN(c2nc(OC[C@@H]3CCCN3C)nc3c2CCN(c2cccc4cccc(Cl)c24)C3)C[C@@H]1CC#N | NCI-H1437 | cell growth or viability, resazurin | 72 h | GI50 | 3.68 µM |
| COc1cc(Nc2nccc(-c3cnn4nc(OC)ccc34)n2)cc(C(F)(F)F)c1 | OV56 | cell growth or viability, ATP luminescence | – | IC50 | 1.4 µM |
| O=C(/C=C(O)/C=C/c1ccccn1)/C=C/c1c[nH]c2ccccc12 | CHO-K1 | cell growth or viability, SRB | 72 h | IC50 | 34.7 µM |
| Cc1cc(Nc2ccc(C(=O)N/N=C/c3cc4ccccc4[nH]3)cc2)c2cccc(O)c2n1 | SMMC-7721 | cell growth or viability, MTT | 20 µM | inhibition | 54.3% |
| CCn1cc(-c2cccc(C(F)(F)F)c2)c2sc(C(=N)NC3CCS(=O)(=O)CC3)cc2c1=O | HL-60 | cell growth or viability | 7 days | EC50 | 433 nM |
| N#C[Se]CCOc1ccccc1Oc1ccccc1 | Vero | cell growth or viability | 72 h | CC50 | > 20 µM |
| COc1ccc(-c2nc3ccc(C)cc3[nH]2)cc1O | human Rhabdomyosarcoma cell | cell growth or viability, MTT | 48 h | IC50 | 48.7 µM |
| C[C@@H](Oc1cc(-c2cnn(C3CCNCC3)c2)cnc1N)c1c(Cl)ccc(F)c1Cl | NCI-H3122 | cell growth or viability, MTT | 0.2 µg/mL, 72 h | inhibition | 52.9% |

| SMILES | cell line | test | conditions | quantity | result |
| --- | --- | --- | --- | --- | --- |
| Cc1cc(Nc2ccc(C(=O)N/N=C/c3ccc[nH]3)cc2)c2cccc(O)c2n1 | SMMC-7721 | cell growth or viability, MTT | 20 µM | inhibition | 16.1% |
| FC(F)(F)SCCOc1ccc(Oc2ccccc2)cc1 | Vero | cell growth or viability | 72 h | CC50 | > 20 µM |
| Cc1cccc(/C=N/NC(=O)c2ccc(Nc3cc(C)nc4c(O)cccc34)cc2)n1 | SMMC-7721 | cell growth or viability, MTT | 20 µM | inhibition | 19.9% |
| COc1cc(/C=C/c2cc(/C=C/c3ccncc3)[nH]n2)ccc1O | CHO-K1 | cell growth or viability, MTT | 72 h | IC50 | 32.2 µM |
| COc1ccc(-c2ccc(/C(C)=N/O)c(O)c2Cl)cc1Cl | NCI-H1299 | cell growth or viability, MTT | 30 µM, 48 h | viability | 65% |
| O=C1CCC(N2C(=O)c3ccc(NS(=O)(=O)c4ccccc4OC(F)(F)F)cc3C2=O)C(=O)N1 (stereo not shown) | MHHCALL4 | cell growth or viability, ATP luminescence | – | EC50 | 0.0425 nM |
| Cc1cc(Nc2ccc(C(=O)N/N=C/c3ccc(C)s3)cc2)c2cccc(O)c2n1 | SMMC-7721 | cell growth or viability, MTT | 20 µM | inhibition | 25.1% |
| C/C(=N\O)c1ccc(-c2ccc(OC(F)(F)F)cc2)c(Cl)c1O | NCI-H1299 | cell growth or viability, MTT | 30 µM, 48 h | viability | 106% |
| COc1cc(/C=C/C(=O)/C=C(O)/C=C/c2cccc3cnccc23)ccc1O | CHO-K1 | cell growth or viability, MTT | 72 h | IC50 | 7.6 µM |
| Fc1cccc(Cl)c1-c1nc2ccccc2[nH]1 | human Rhabdomyosarcoma cell | cell growth or viability, MTT | 48 h | IC50 | > 100 µM |
| Cc1cc(Nc2ncc(Cl)c(Nc3ccccc3S(=O)(=O)C(C)C)n2)c(OC(C)C)cc1C1CCNCC1 | NCI-H3122 | cell growth or viability, MTT | 0.08 µg/mL, 72 h | inhibition | 64.2% |
| Cc1ccc2nc(-c3c4ccccc4cc4ccccc34)[nH]c2c1 | human Rhabdomyosarcoma cell | cell growth or viability, MTT | 48 h | IC50 | 27 µM |
| C/C(=N\O)c1ccc(-c2ccc(C#N)cc2)c(Cl)c1O | NCI-H1299 | cell growth or viability, MTT | 30 µM, 48 h | viability | 75% |
| O=C(Cn1ccnc1[N+](=O)[O-])NCc1ccccc1 | Vero | cell growth or viability | 72 h | CC50 | > 10 µM |
| CS(=O)(=O)CCNCc1ccc(-c2ccc3ncnc(Nc4ccc(OCc5cccc(F)c5)c(Cl)c4)c3c2)o1 | NCI-H1299 | cell growth or viability, MTT | 72 h | EC50 | 41000 nM |
| Cc1cc(Nc2ccc(C(=O)N/N=C/c3ccncc3)cc2)c2cccc(O)c2n1 | SMMC-7721 | cell growth or viability, MTT | 20 µM | inhibition | 17.1% |
| COc1cc(/C=C/c2cc(/C=C/c3cccnc3)[nH]n2)ccc1O | CHO-K1 | cell growth or viability, SRB | 72 h | IC50 | 13.6 µM |
| Cc1ccc2nc(-c3cc(Br)ccc3O)[nH]c2c1 | human Rhabdomyosarcoma cell | cell growth or viability, MTT | 48 h | IC50 | 10.4 µM |
| C/C(=N\O)c1ccc(-c2cccc(OC(F)(F)F)c2)c(Cl)c1O | NCI-H1299 | cell growth or viability, MTT | 30 µM, 48 h | viability | 83% |
| COc1ccc(/C=N/NC(=O)c2ccc(Nc3cc(C)nc4c(O)cccc34)cc2)cc1O | SMMC-7721 | cell growth or viability, MTT | 20 µM | inhibition | 30.3% |
| Cc1ccc2nc(-c3ccc(Cl)c(Cl)c3)n(Cc3ccccc3)c2c1 | human Rhabdomyosarcoma cell | cell growth or viability, MTT | – | IC50 | 78.9 µM |
